# Laboratory results taken from ChEMBL document CHEMBL3826951, “Discovery of Benzocycloalkane Derivatives Efficiently Blocking Bacterial Virulence for the Treatment of Methicillin-Resistant S. aureus (MRSA) Infections by Targeting Diapophytoene Desaturase (CrtN)” (J Med Chem, 2016).
# Activity calls are given as the source filed them. The calls are words filed in the database; no cut-off is given here.
# How the values were obtained:
# [1] = target: T1, 4,4'-diapophytoene desaturase (4,4'-diaponeurosporene-forming) (Staphylococcus aureus (strain Newman), UniProt O07855); experiment: Inhibition of diapophytoene desaturase in Staphylococcus aureus Newman assessed as reduction in staphyloxanthin pigment formation after 48 hrs by spectrophotometry; set-up: species or system Staphylococcus aureus subsp. aureus str. Newman
# T1 sequence (O07855 whole entry): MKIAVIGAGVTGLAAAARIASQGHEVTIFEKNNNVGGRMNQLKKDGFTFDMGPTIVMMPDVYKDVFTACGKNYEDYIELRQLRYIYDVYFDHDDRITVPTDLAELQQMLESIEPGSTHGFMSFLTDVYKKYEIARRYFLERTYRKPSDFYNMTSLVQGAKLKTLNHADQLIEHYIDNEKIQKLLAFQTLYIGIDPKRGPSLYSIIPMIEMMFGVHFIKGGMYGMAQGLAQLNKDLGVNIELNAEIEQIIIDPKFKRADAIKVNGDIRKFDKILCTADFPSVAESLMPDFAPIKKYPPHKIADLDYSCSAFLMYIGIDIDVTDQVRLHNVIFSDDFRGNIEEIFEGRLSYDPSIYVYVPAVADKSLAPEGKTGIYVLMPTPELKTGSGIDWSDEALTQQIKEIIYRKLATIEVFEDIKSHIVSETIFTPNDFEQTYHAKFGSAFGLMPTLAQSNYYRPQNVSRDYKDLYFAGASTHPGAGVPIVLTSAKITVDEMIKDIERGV
# [2] = Aqueous solubility of the compound in water after 24 hrs by HPLC method; type: physicochemical
# Method in brief: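 Excess solid stirred in pure water for 24 h, then filtered. Filtrate analysed by HPLC (10 µL injection). Concentration read against a calibration curve of peak area versus concentration, built from methanol solutions at 50–800 µg/mL.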
# [3] = target: T1, 4,4'-diapophytoene desaturase (4,4'-diaponeurosporene-forming); experiment: Inhibition of 6x-His-tagged Staphylococcus aureus diapophytoene desaturase expressed in Escherichia coli BL21 (DE3) using diapophytoene substrate after overnight incubation
# Staphylococcus aureus [4] = experiment: Attenuation of Staphylococcus aureus Newman virulence in BALB/c mouse lethal infection model assessed as mouse survival administered ip every 12 hrs for 108 hrs followed by 2 x 10^7 CFU bacterial challenge after first 12 hrs of compound dosing measured 4 days post challenge; type: functional
# Method in brief: (§1)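 Female BALB/c mice, 6-8 weeks old, kept specific pathogen-free. Dosed ip at 50 or 200 mg/kg every 12 h for 108 h (4.5 d). Challenged 12 h after the first dose with 2 × 10^7 CFU S. aureus Newman. Mortality followed; n = 15; log-rank test.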
# Staphylococcus aureus [5] = experiment: Sensitization of methicillin-resistant Staphylococcus aureus Mu 50 to human whole blood assessed as cell survival at 1 uM after 6 hrs by serial dilution method (reference value: 16.11%); type: functional; details: Mu50, 6 h
# Staphylococcus aureus [6] = experiment: (§2) Attenuation of Staphylococcus aureus Newman virulence in BALB/c mouse systemic infection model assessed as decrease in bacterial survival in kidney at 50 mg/kg, ip administered every 12 hrs for 108 hrs followed by bacterial challenge after first 12 hrs of compound dosing measured 5 days post infection; type: functional
# Method in brief: (§3)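 Abscess model in female BALB/c mice, 6-8 weeks old. Dosed ip every 12 h for 108 h; retro-orbital challenge with 1 × 10^7 CFU Newman in 100 µL at 12 h. Sacrificed day 5. Kidneys and hearts homogenised in PBS plus 0.1% Triton X-100 and plated on TSA for CFU. n = 13; two-tailed Mann-Whitney.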
# Staphylococcus aureus [7] = experiment: Effect on methicillin-resistant Staphylococcus aureus USA400 MW2 growth at 0.05 mM after overnight incubation by plate reader method; type: organism-based; details: 50 µM
# Method in brief: (§4)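 DMSO stock (20 mM) diluted in TSB to final 0.2 or 0.05 mM, overlaid with paraffin, pre-warmed 4 h at 37 °C. Overnight cultures adjusted to OD600 ~1.0 and inoculated to final OD600 ≈ 0.05. DMSO-matched growth controls. Incubated overnight at 37 °C; OD600 read every 30 min.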
# Staphylococcus aureus [8] = experiment: Sensitization of methicillin-resistant Staphylococcus aureus Mu 50 to H2O2-induced killing assessed as cell survival at 1 uM pre-incubated for 24 hrs before H2O2 exposure for 30 mins by serial dilution method (reference value: 30.67%); type: functional; details: Mu50
# Staphylococcus aureus [9] = experiment: Effect on Staphylococcus aureus Newman growth at 0.2 mM after overnight incubation by plate reader method; type: organism-based; details: 200 µM; method in brief: as §4
# Staphylococcus aureus [10] = experiment: Sensitization of methicillin-resistant Staphylococcus aureus USA300 LAC to human whole blood assessed as cell survival at 1 uM after 6 hrs by serial dilution method (reference value: 12.17%); type: functional; details: LAC USA300, 6 h
# Staphylococcus aureus [11] = experiment: Sensitization of Staphylococcus aureus Newman to human whole blood assessed as cell survival at 1 uM after 6 hrs by serial dilution method (reference value: 26.67%); type: functional
# Staphylococcus aureus [12] = experiment: (§5) Attenuation of methicillin-resistant Staphylococcus aureus USA400 MW2 virulence in BALB/c mouse systemic infection model assessed as decrease in bacterial burden in liver at 50 mg/kg, ip administered every 12 hrs for 108 hrs followed by bacterial challenge after first 12 hrs of compound dosing measured 5 days post infection; type: functional
# Method in brief: (§6)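 Female BALB/c mice, 6-8 weeks old. Dosed ip every 12 h for 108 h. Challenged with 100 µL at 12 h: 1.6 × 10^8 CFU Mu50 or 4 × 10^7 CFU USA400 MW2. Sacrificed 5 days post-infection. Livers and kidneys homogenised in PBS/0.1% Triton X-100, serially plated on TSA, CFU counted; two-tailed Mann-Whitney.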
# Staphylococcus aureus [13] = experiment: as §5, with “Mu 50” for “USA400 MW2”, “survival” for “burden”; type: functional, Mu50; method in brief: as §6
# Staphylococcus aureus [14] = experiment: (§7) Attenuation of methicillin-resistant Staphylococcus aureus Mu 50 virulence in BALB/c mouse systemic infection model assessed as decrease in bacterial survival in kidney at 200 mg/kg, ip administered every 12 hrs for 108 hrs followed by bacterial challenge after first 12 hrs of compound dosing measured 5 days post infection; type: functional, Mu50; method in brief: as §6
# Staphylococcus aureus [15] = experiment: as §7, with “USA400 MW2” for “Mu 50”; type: functional; method in brief: as §6
# Nannizzia gypsea = experiment: Antifungal activity against naftifine-sensitive Microsporum gypseum after 7 days by serial dilution method; type: functional
# Method in brief: (§8)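 Broth serial dilution in 96-well plates per NCCLS recommendations. Medium: RPMI 1640 buffered with 0.165 M MOPS. Fungi were ATCC strains or clinical isolates.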
# Trichophyton verrucosum = experiment: Antifungal activity against naftifine-sensitive Trichophyton verrucosum after 7 days by serial dilution method; type: functional; method in brief: as §8
# [16] = target: T2, 4,4'-diapophytoene desaturase (4,4'-diaponeurosporene-forming) (Staphylococcus aureus (strain Newman)) (UniProt O07855); experiment: Inhibition of diapophytoene desaturase in Staphylococcus aureus Newman assessed as 4,4'-diapophytoene formation by HPLC method; details: Staphylococcus aureus subsp. aureus str. Newman
# T2 sequence (whole entry): T1 sequence (O07855 whole entry)
# Staphylococcus aureus [17] = experiment: Sensitization of methicillin-resistant Staphylococcus aureus USA300 LAC to H2O2-induced killing assessed as cell survival at 1 uM pre-incubated for 24 hrs before H2O2 exposure for 30 mins by serial dilution method (reference value: 15.83%); type: functional
# [18] = test system: Trichophyton mentagrophytes; experiment: Antifungal activity against naftifine-sensitive Trichophyton mentagrophytes after 7 days by serial dilution method; type: functional; method in brief: as §8
# Staphylococcus aureus [19] = experiment: as §5, with “survival” for “burden”, “kidney” for “liver”; type: functional; method in brief: as §6
# Trichophyton rubrum = experiment: Antifungal activity against naftifine-sensitive Trichophyton rubrum after 7 days by serial dilution method; type: functional; method in brief: as §8
# Staphylococcus aureus [20] = experiment: Effect on methicillin-resistant Staphylococcus aureus Mu 50 growth at 0.05 mM after overnight incubation by plate reader method; type: organism-based, Mu50; details: 50 µM; method in brief: as §4
# Staphylococcus aureus [21] = experiment: as §2, with “heart” for “kidney”; type: functional; method in brief: as §3
# Staphylococcus aureus [22] = experiment: Sensitization of methicillin-resistant Staphylococcus aureus USA400 MW2 to H2O2-induced killing assessed as cell survival at 1 uM pre-incubated for 24 hrs before H2O2 exposure for 30 mins by serial dilution method (reference value: 14.17%); type: functional
# Staphylococcus aureus [23] = experiment: Effect on methicillin-resistant Staphylococcus aureus USA300 LAC growth at 0.2 mM after overnight incubation by plate reader method; type: organism-based; details: 200 µM; method in brief: as §4
# Staphylococcus aureus [24] = experiment: Attenuation of Staphylococcus aureus Newman virulence in BALB/c mouse lethal infection model assessed as mouse survival administered ip every 12 hrs for 108 hrs followed by 2 x 10^7 CFU bacterial challenge after first 12 hrs of compound dosing measured 8 days post challenge; type: functional; method in brief: as §1
# Staphylococcus aureus [25] = experiment: Sensitization of Staphylococcus aureus Newman to H2O2-induced killing assessed as cell survival at 1 uM pre-incubated for 24 hrs before H2O2 exposure for 30 mins by serial dilution method (reference value: 30.43%); type: functional
# Staphylococcus aureus [26] = experiment: as §7, with “50” for “200”; type: functional, Mu50; method in brief: as §6
# Staphylococcus aureus [27] = experiment: Sensitization of methicillin-resistant Staphylococcus aureus USA400 MW2 to human whole blood assessed as cell survival at 1 uM after 6 hrs by serial dilution method (reference value: 10.8%); type: functional; details: MW2 USA400, 6 h
smiles,measurement,setting,value
C/C(=C\c1ccccc1)CN(C)Cc1ccc2c(c1)CCCCC2,IC50,[1],> 10000 nM
C(=C\c1ccccc1)/CNCc1ccc2c(c1)CCCCC2,IC50,[1],> 10000 nM
CN(C/C=C/c1ccccc1)Cc1cccc2c1CCCCC2,IC50,[1],> 10000 nM
CN(C/C=C/c1ccc(Br)cc1)Cc1ccc2c(c1)CCCC2.Cl,solubility at 24 h,[2],2100 µg/mL
same,IC50,[3],450 nM
same,IC50,[1],1.3 nM
CN(C/C=C/c1ccc(C(F)(F)F)cc1)Cc1ccc2c(c1)CCCCC2,IC50,[1],10 nM
Cc1cccc(/C=C/CN(C)Cc2ccc3c(c2)CCCCC3)c1,IC50,[1],770 nM
COc1ccc(/C=C/CN(C)Cc2ccc3c(c2)CCCCC3)cc1.Cl,Survival,Staphylococcus aureus [4],83%
same,survival at 1 µM,Staphylococcus aureus [5],0.4%
same,Activity,Staphylococcus aureus [6],1.17 log10CFU
same,Activity,Staphylococcus aureus [7],Non-toxic
same,survival at 1 µM,Staphylococcus aureus [8],4.44%
same,Activity,Staphylococcus aureus [9],Non-toxic
same,survival at 1 µM,Staphylococcus aureus [10],0.95%
same,solubility at 24 h,[2],4240 µg/mL
same,survival at 1 µM,Staphylococcus aureus [11],1.83%
same,Activity,Staphylococcus aureus [12],3.87 log10CFU
same,Activity,Staphylococcus aureus [13],2.44 log10CFU
same,Activity,Staphylococcus aureus [14],2.27 log10CFU
same,Activity,Staphylococcus aureus [15],99.5%
same,MIC=<80,Nannizzia gypsea,16 µg/mL
same,MIC=<80,Trichophyton verrucosum,8 µg/mL
same,inhibition,[16],Active
same,survival at 1 µM,Staphylococcus aureus [17],0.98%
same,MIC=<80,[18],8 µg/mL
same,Activity,Staphylococcus aureus [19],99.5%
same,MIC=<80,Trichophyton rubrum,8 µg/mL
same,Activity,Staphylococcus aureus [20],Non-toxic
same,Activity,Staphylococcus aureus [21],1.62 log10CFU
same,survival at 1 µM,Staphylococcus aureus [22],0.96%
same,Activity,Staphylococcus aureus [23],Non-toxic
same,Survival,Staphylococcus aureus [24],>60%
same,survival at 1 µM,Staphylococcus aureus [25],0.83%
same,Activity,Staphylococcus aureus [26],0.99 log10CFU
same,survival at 1 µM,Staphylococcus aureus [27],0.2%
C(=C\c1ccccc1)/COCc1ccc2c(c1)CCCCC2,IC50,[1],> 20000 nM
CN(C/C=C/c1ccc([N+](=O)[O-])cc1)Cc1ccc2c(c1)CCCC2,IC50,[1],94.5 nM
CN(C/C=C/c1ccccc1)Cc1ccc2c(c1)CCC2,IC50,[1],808 nM
OC(Cn1cncn1)(Cn1cncn1)c1ccc(F)cc1F [FLUCONAZOLE],MIC=<80,Nannizzia gypsea,8 µg/mL
same,MIC=<80,Trichophyton verrucosum,2 µg/mL
same,MIC=<80,[18],2 µg/mL
same,MIC=<80,Trichophyton rubrum,1 µg/mL
COc1ccc(/C=C/CN(C)Cc2ccc3c(c2)CCCC3)cc1,IC50,[1],12.2 nM
CN(C/C=C/c1ccccc1)Cc1cccc2c1CCC2,IC50,[1],> 2500 nM
CN(C/C=C/c1ccccc1)Cc1ccc2c(c1)CCCC2,IC50,[1],603 nM
C/C=C/CN(C)Cc1ccc2c(c1)CCCCC2,IC50,[1],> 50000 nM
CN(C/C=C/c1ccc([N+](=O)[O-])cc1)Cc1ccc2c(c1)CCCCC2,IC50,[1],12.4 nM
c1ccc(CCCOCc2ccc3c(c2)CCCCC3)cc1,IC50,[1],> 20000 nM
CN(C/C=C/c1ccc(Br)cc1)Cc1ccc2c(c1)CCCCC2.Cl,solubility at 24 h,[2],570 µg/mL
same,IC50,[3],410 nM
same,IC50,[1],7.8 nM
CN(C/C=C/c1ccc(F)cc1)Cc1ccc2c(c1)CCCCC2,IC50,[1],39.4 nM
